Fewer inactive variants are shown than the library holds.
B1: tRNA (parent)
chain: GUUCCGUUGGCGUAAUGGUAACGCGUCUCCCUCCUAAGGAGAAGACUGCGGGUUCGAGUCCCGUACGGAACG

Variants of: B1
Experiment: yeast fitness relative to wild type (ratio to wild type); higher = fitter; tRNA-Arg(CCU), competitive growth, 37 C, YPD
Procedure, shortened: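 Changes in genotype frequencies gave Darwinian fitness relative to wild type. Frequencies were read by 100-nucleotide paired-end sequencing of gene amplicons before and after pooled Saccharomyces cerevisiae strains, carrying tRNA-Arg(CCU) gene variants at the native locus, were competed in YPD at 37°C for 24 hours in six replicates. A genotype was kept only with ≥ 100 starting reads, and estimates < 0.5 were set to 0.5.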

Question: For GUUCCGUUGGCGUAAUGGUAACGCGUCUCCCUGCUAAGGAGAAGACUGCGGGUUUCAGUCCCGUACGGCACG [C33G C55U G56C A69C], which yeast fitness is on record?
Answer: The yeast fitness was 0.831.

Question: Which yeast fitness does the source give for GUUCCGUUGGCGUAAUGGUAACGCGUCUCCCUGCUAAGGAGAAGACUGCGGGUUCGAGUUCCGUACGGAACG [C33G C60U] here?
Answer: Its yeast fitness is ≤ 0.5.

Question: With GUUCCGUUGGCGUAAUGGUAACGCGUCUCCCUGCUAAGGAGAAGACUGCGGGUUCGAGUUCCGUACGGUACG [C33G C60U A69U] as the variant, how does the yeast fitness read?
Answer: The yeast fitness was ≤ 0.5.

Question: For GUUCCGUUGGCGUAAUGGUAACGCGUCUCCCUGCUAAGGAGAAGACUGCGGGUUCGAGUCACGUAUGGAACG [C33G C61A C66U], which yeast fitness is on record?
Answer: Its yeast fitness is 0.583.

Question: For GUUCCGUUGGCGUAAUGGUAACGCGUCUCCCUGCUAAGGAGAAGACUGCGGGUUCGAGUCUGGUAUGGAACG [C33G C61U C62G C66U], which yeast fitness is on record?
Answer: The yeast fitness was ≤ 0.5.

Question: With GUUCCGUUGGCGUAAUGGUAACGCGUCUCCCUGCUAAGGAGAAGACUGCGGGUUCGAGUCUCGUACAGAACG [C33G C61U G67A] as the variant, how does the yeast fitness read?
Answer: Its yeast fitness is 0.649.

Question: Which yeast fitness does the source give for GUUCCGUUGGCGUAAUGGUAACGCGUCUCCCUGCUAAGGAGAAGACUGCGGGUUCGAGUCCGGUACGGAACG [C33G C62G] here?
Answer: Its yeast fitness is 0.597.

Question: For GUUCCGUUGGCGUAAUGGUAACGCGUCUCCCUGCUAAGGAGAAGACUGCGGGUUCGAGUCCUGUACGGACCG [C33G C62U A70C], which yeast fitness is on record?
Answer: The yeast fitness was 0.618.

Question: For GUUCCGUUGGCGUAAUGGUAACGCGUCUCCCUGCUAAGGAGAAGACUGCGGGUUCGAGUCCCGUAGGGAACG [C33G C66G], which yeast fitness is on record?
Answer: The yeast fitness was 0.604.

Question: Which yeast fitness does the source give for GUUCCGUUGGCGUAAUGGUAACGCGUCUCCCUGCUAAAGAAAAGACUGCGGGUUCGAGUCCCGUACGGAACG [C33G G38A G41A] here?
Answer: The yeast fitness was ≤ 0.5.

Question: Which yeast fitness does the source give for GUUCCGUUGGCGUAAUGGUAACGCGUCUCCCUGCUAACGAGAAGACUGCGGGUUCGAGUCCCGUACGGAACG [C33G G38C] here?
Answer: The yeast fitness was 0.548.

Question: Which yeast fitness does the source give for GUUCCGUUGGCGUAAUGGUAACGCGUCUCCCUGCUAACGAGAAGACUGCGGGUUCGAGUCCCGUACGGACCG [C33G G38C A70C] here?
Answer: The yeast fitness was 0.705.

Question: With GUUCCGUUGGCGUAAUGGUAACGCGUCUCCCUGCUAACGAGAAGAGUGCGGGCUCGAGUCCCGUACGGCACG [C33G G38C C46G U53C A69C] as the variant, how does the yeast fitness read?
Answer: The yeast fitness was ≤ 0.5.

Question: For GUUCCGUUGGCGUAAUGGUAACGCGUCUCCCUGCUAACGAGAAGACUGCGGGUUAGAGUCCCGUUCGGAACG [C33G G38C C55A A65U], which yeast fitness is on record?
Answer: Its yeast fitness is 0.665.

Question: Which yeast fitness does the source give for GUUCCGUUGGCGUAAUGGUAACGCGUCUCCCUGCUAAGAAGAAGACUGGGGGUACGAGUCCCGUACGGAACG [C33G G39A C49G U54A] here?
Answer: The yeast fitness was ≤ 0.5.

Question: Which yeast fitness does the source give for GUUCCGUUGGCGUAAUGGUAACGCGUCUCCCUGCUAAGCAGAAGACUGCGGGUUCGAGUCCCGUACGGCACG [C33G G39C A69C] here?
Answer: Its yeast fitness is ≤ 0.5.

Question: For GUUCCGUUGGCGUAAUGGUAACGCGUCUCCCUGCUAAGCAGAAGACUGCGGGUUUGAGUCCCGUACGGAACG [C33G G39C C55U], which yeast fitness is on record?
Answer: Its yeast fitness is 0.515.

Question: Which yeast fitness does the source give for GUUCCGUUGGCGUAAUGGUAACGCGUCUCCCUGCUAAGGAAAAGACAGCGGGUUCGAGUCUCGUACGGUACG [C33G G41A U47A C61U A69U] here?
Answer: Its yeast fitness is ≤ 0.5.

Question: With GUUCCGUUGGCGUAAUGGUAACGCGUCUCCCUGCUAAGGACAAGACUGCGGGUUCGAGUCCCGUACGGAACG [C33G G41C] as the variant, how does the yeast fitness read?
Answer: The yeast fitness was 0.58.

Question: For GUUCCGUUGGCGUAAUGGUAACGCGUCUCCCUGCUAAGGACACGACUGCGGGUUCGAGUCUCGUAUGGAACG [C33G G41C A43C C61U C66U], which yeast fitness is on record?
Answer: Its yeast fitness is ≤ 0.5.

Question: Which yeast fitness does the source give for GUUCCGUUGGCGUAAUGGUAACGCGUCUCCCUGCUAAGGACACGACUGCGGGUUCGAGUCCCGUACCGAACG [C33G G41C A43C G67C] here?
Answer: Its yeast fitness is ≤ 0.5.

Question: Which yeast fitness does the source give for GUUCCGUUGGCGUAAUGGUAACGCGUCUCCCUGCUAAGGACAAGACUGCGGGUUCGAGUCGCGUUCGGAACG [C33G G41C C61G A65U] here?
Answer: The yeast fitness was ≤ 0.5.

Question: With GUUCCGUUGGCGUAAUGGUAACGCGUCUCCCUGCUAAGGACAAGACUGCGGGUUCCAAUCCCCUUCGGAACG [C33G G41C G56C G58A G63C A65U] as the variant, how does the yeast fitness read?
Answer: Its yeast fitness is 0.587.

Question: With GUUCCGUUGGCGUAAUGGUAACGCGUCUCCCUGCUAAGGACAAGACUGCGGGUUCCAACCCCCUUCGGAACG [C33G G41C G56C G58A U59C G63C A65U] as the variant, how does the yeast fitness read?
Answer: The yeast fitness was ≤ 0.5.

Question: For GUUCCGUUGGCGUAAUGGUAACGCGUCUCCCUGCUAAGGAGAACACUGCGGGUUCGAGUCCCGUACGGAACG [C33G G44C], which yeast fitness is on record?
Answer: Its yeast fitness is 0.735.

Question: For GUUCCGUUGGCGUAAUGGUAACGCGUCUCCCUGCUAAGGAGAAGACUACGGGUUCGAGUCCCGUAGGGACCG [C33G G48A C66G A70C], which yeast fitness is on record?
Answer: The yeast fitness was 0.524.

Question: For GUUCCGUUGGCGUAAUGGUAACGCGUCUCCCUGCUAAGGAGAAGACUACGGGUUCGAGUCCCGAACGGAACG [C33G G48A U64A], which yeast fitness is on record?
Answer: The yeast fitness was 0.613.

Question: With GUUCCGUUGGCGUAAUGGUAACGCGUCUCCCUGCUAAGGAGAAGACUGCAGGUUCGAGUCCCGUACGGAACG [C33G G50A] as the variant, how does the yeast fitness read?
Answer: Its yeast fitness is 0.614.

Question: With GUUCCGUUGGCGUAAUGGUAACGCGUCUCCCUGCUAAGGAGAAGACUGCGAGUUCGAGUCCCGUACGGAACG [C33G G51A] as the variant, how does the yeast fitness read?
Answer: Its yeast fitness is 0.626.

Question: With GUUCCGUUGGCGUAAUGGUAACGCGUCUCCCUGCUAAGGAGAAGACUGCGAGUUAGAGUCCCGUACGGAACG [C33G G51A C55A] as the variant, how does the yeast fitness read?
Answer: Its yeast fitness is ≤ 0.5.

Question: For GUUCCGUUGGCGUAAUGGUAACGCGUCUCCCUGCUAAGGAGAAGACUGCGAGAUCAAGUCCCGUACCGAACG [C33G G51A U53A G56A G67C], which yeast fitness is on record?
Answer: Its yeast fitness is ≤ 0.5.

Question: For GUUCCGUUGGCGUAAUGGUAACGCGUCUCCCUGCUAAGGAGAAGACUGCGCGUUCGAGUCCCGUACGGAACG [C33G G51C], which yeast fitness is on record?
Answer: Its yeast fitness is ≤ 0.5.

Question: Which yeast fitness does the source give for GUUCCGUUGGCGUAAUGGUAACGCGUCUCCCUGCUAAGGAGAAGACUGCGCGUUCGAGUCCCGUAGCGAACG [C33G G51C C66G G67C] here?
Answer: The yeast fitness was ≤ 0.5.

Question: Which yeast fitness does the source give for GUUCCGUUGGCGUAAUGGUAACGCGUCUCCCUGCUAAGGAGAAGACUGCGGAUUCGAGUCCCGUCCGGAACG [C33G G52A A65C] here?
Answer: The yeast fitness was ≤ 0.5.

Question: For GUUCCGUUGGCGUAAUGGUAACGCGUCUCCCUGCUAAGGAGAAGACUGCGGCUUCGAGUCUCGUACGGAACG [C33G G52C C61U], which yeast fitness is on record?
Answer: Its yeast fitness is 0.566.

Question: With GUUCCGUUGGCGUAAUGGUAACGCGUCUCCCUGCUAAGGAGAAGACUGCGGCUUCGAGUCUCGCACGGAACG [C33G G52C C61U U64C] as the variant, how does the yeast fitness read?
Answer: The yeast fitness was ≤ 0.5.

Question: Which yeast fitness does the source give for GUUCCGUUGGCGUAAUGGUAACGCGUCUCCCUGCUAAGGAGAAGACUGCGGGUUCCAGUCCCGUACGGAACG [C33G G56C] here?
Answer: The yeast fitness was 0.679.

Question: Which yeast fitness does the source give for GUUCCGUUGGCGUAAUGGUAACGCGUCUCCCUGCUAAGGAGAAGACUGCGGGUUCCAGUCCCGUACGGAUCG [C33G G56C A70U] here?
Answer: Its yeast fitness is 0.727.
